Several values for one entry are separate records, joined by “and”; a condition that tells them apart may be missing. Identical values can stand only once.
Columns and labels:
[1] = target: Sodium-dependent dopamine transporter (Rattus norvegicus) (UniProt P23977); experiment: Percent inhibition of [3H]DA uptake in rat brain tissue at 100 uM; type: functional, tissue-based
How it was run: (§1)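 Rat caudate-putamen chopped into 225 µm slices, suspended in oxygenated modified Krebs-HEPES buffer at 37 °C. Tissue preincubated 5 min with drug, then [3H]dopamine (final 15 nM) added for 5 min. Uptake stopped with ice-cold buffer and filtration; accumulated label extracted and counted by liquid scintillation. Specific uptake reported after subtracting filter binding. Single-concentration values are % inhibition at 100 µM.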

[2] = target: Sodium-dependent dopamine transporter (Rattus norvegicus) (UniProt P23977); experiment: Percent inhibition of [3H]WIN-35428 binding to rat Dopamine transporter at 100 uM
How it was run: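 Male Sprague-Dawley rat caudate-putamen membranes in modified Krebs-HEPES buffer, pH 7.4. Drug preincubated 5 min, then [3H]WIN 35,428 (final 1.5 nM) added for 1 h on ice, followed by filtration. Value is % inhibition at 100 µM.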

Mu-type opioid receptor [3] = target: T1, Mu-type opioid receptor (Homo sapiens, UniProt P35372); experiment: Percent inhibition of [3H]DAMGO binding to rat brain mu-opioid receptor at 100 uM; conditions: target entry is the homologue from another species
[4] = target: T2, Norepinephrine transporter (Rattus norvegicus, UniProt Q9WTR4); experiment: Inhibition of [3H]nisoxetine binding to rat norepinephrine transporter at 10 uM
How it was run: (§2)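 Male Sprague-Dawley rat frontal cortex membranes in 50 mM Tris, 120 mM NaCl, 5 mM KCl, pH 7.4, 8 mg tissue per tube. Incubated with [3H]nisoxetine (final 0.5 nM) for 1 h on ice, then filtered. Desipramine defines nonspecific binding. Single-concentration values are % specific binding remaining at 10 µM. Mean ± SEM of three experiments in triplicate.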

[5] = Ratio of binding affinity of mu-opioid receptor and serotonin transporter
[6] = target: T3, Sodium-dependent dopamine transporter (Rattus norvegicus, UniProt P23977); experiment: Inhibition of [3H]-DA uptake in rat brain; type: functional, tissue-based; how it was run: as §1
[7] = target: T4, Monoamine transporters; serotonin & dopamine (Homo sapiens) (UniProt P31645+Q01959); experiment: Ratio of binding affinity for dopamine and serotonin transporters; type: protein assay
How it was run: (§3)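 Ratio of Ki values, DAT/SERT. DAT Ki from [3H]WIN 35,428 (1.5 nM) competition in rat caudate-putamen membranes on ice, 1 h. SERT Ki from [3H]paroxetine (0.2 nM) binding to rat midbrain membranes, 90 min at room temperature, with 1 µM citalopram defining nonspecific binding.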

[8] = target: Norepinephrine transporter (Rattus norvegicus) (UniProt Q9WTR4); experiment: Percent inhibition of [3H]nisoxetine binding to norepinephrine transporter at 10 uM
[9] = Ratio of binding affinity for mu-opioid receptor and dopamine transporter
Mu-type opioid receptor [10] = target: T1, Mu-type opioid receptor; experiment: Inhibition of [3H]DAMGO binding to mu-opioid receptor
[11] = target: Sodium-dependent dopamine transporter (Rattus norvegicus) (UniProt P23977); experiment: Percent inhibition of [3H]dopamine uptake in rat brain tissue at 100 uM; type: functional, tissue-based; how it was run: as §1
[12] = Ratio of binding affinity of mu-opioid receptor and dopamine transporter
[13] = target: T3, Sodium-dependent dopamine transporter; experiment: Inhibitory concentration against [3H]DA uptake in rat brain tissue; type: functional, tissue-based; how it was run: as §1
[14] = target: T4, Monoamine transporters; serotonin & dopamine (Homo sapiens); experiment: Ratio of binding affinity of dopamine and serotonin transporters; type: protein assay; how it was run: as §3
[15] = target: T2, Norepinephrine transporter; experiment: Inhibition of [3H]-nisoxetine binding to rat norepinephrine transporter; how it was run: as §2
[16] = target: Sodium-dependent dopamine transporter (Rattus norvegicus) (UniProt P23977); conditions: Brain, 100 uM
[17] = target: Sodium-dependent dopamine transporter (Rattus norvegicus) (UniProt P23977); conditions: Brain, 100 uM; remark: listed apart in the source
[18] = Ratio of binding affinity of mu-opioid receptor and dopamine taransporter
Mu-type opioid receptor [19] = target: T1, Mu-type opioid receptor; experiment: Inhibition of [3H]DAMGO binding to mu-opioid receptor at 100 uM
Mu-type opioid receptor [20] = target: T1, Mu-type opioid receptor; experiment: Inhibition of [3H]-DAMGO binding to mu opioid receptor at 10 uM
[21] = target: T3, Sodium-dependent dopamine transporter; experiment: Inhibitory concentration against [3H]dopamine uptake in rat brain tissue; type: functional, tissue-based
How it was run: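 Rat caudate-putamen chopped into 225 µm slices, suspended in Krebs-HEPES buffer pregassed with 95% O2/5% CO2 at 37 °C. Tissue preincubated 5 min with or without drug (highest 100 µM), then [3H]dopamine (15 nM final) added for 5 min. Stopped with ice-cold buffer and filtration; accumulated label extracted and counted by scintillation; filter binding subtracted. Three experiments in triplicate.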

[22] = target: T4, Monoamine transporters; serotonin & dopamine (Homo sapiens); experiment: Ratio of binding affinity of dopamine and Serotonin transporters; type: protein assay; how it was run: as §3
[23] = Ratio of binding affinity of mu-opioid receptor and Serotonin transporter
Mu-type opioid receptor [24] = target: T1, Mu-type opioid receptor; experiment: Inhibition of [3H]-DAMGO binding to mu-opioid receptor

Sequence of Sodium-dependent dopamine transporter (Rattus norvegicus) (P23977 whole entry): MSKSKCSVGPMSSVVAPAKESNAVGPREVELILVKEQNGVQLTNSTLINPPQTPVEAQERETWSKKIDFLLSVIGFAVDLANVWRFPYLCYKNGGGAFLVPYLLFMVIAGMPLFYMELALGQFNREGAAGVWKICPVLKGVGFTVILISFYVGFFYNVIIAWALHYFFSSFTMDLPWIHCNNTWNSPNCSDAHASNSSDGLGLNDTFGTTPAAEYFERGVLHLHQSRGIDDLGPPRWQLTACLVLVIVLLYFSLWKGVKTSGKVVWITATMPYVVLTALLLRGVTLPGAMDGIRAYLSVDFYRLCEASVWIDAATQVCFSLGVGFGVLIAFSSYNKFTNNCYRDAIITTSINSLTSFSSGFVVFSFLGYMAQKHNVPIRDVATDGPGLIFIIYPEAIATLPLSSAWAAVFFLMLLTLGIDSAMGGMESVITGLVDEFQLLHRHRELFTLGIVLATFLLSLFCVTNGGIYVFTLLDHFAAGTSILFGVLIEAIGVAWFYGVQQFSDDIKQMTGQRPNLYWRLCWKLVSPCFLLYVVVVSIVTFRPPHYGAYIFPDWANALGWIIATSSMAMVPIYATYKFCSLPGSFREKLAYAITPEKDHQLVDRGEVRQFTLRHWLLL
T3 sequence (P23977 whole entry): as above
T4 sequence (P31645 whole entry, looked up): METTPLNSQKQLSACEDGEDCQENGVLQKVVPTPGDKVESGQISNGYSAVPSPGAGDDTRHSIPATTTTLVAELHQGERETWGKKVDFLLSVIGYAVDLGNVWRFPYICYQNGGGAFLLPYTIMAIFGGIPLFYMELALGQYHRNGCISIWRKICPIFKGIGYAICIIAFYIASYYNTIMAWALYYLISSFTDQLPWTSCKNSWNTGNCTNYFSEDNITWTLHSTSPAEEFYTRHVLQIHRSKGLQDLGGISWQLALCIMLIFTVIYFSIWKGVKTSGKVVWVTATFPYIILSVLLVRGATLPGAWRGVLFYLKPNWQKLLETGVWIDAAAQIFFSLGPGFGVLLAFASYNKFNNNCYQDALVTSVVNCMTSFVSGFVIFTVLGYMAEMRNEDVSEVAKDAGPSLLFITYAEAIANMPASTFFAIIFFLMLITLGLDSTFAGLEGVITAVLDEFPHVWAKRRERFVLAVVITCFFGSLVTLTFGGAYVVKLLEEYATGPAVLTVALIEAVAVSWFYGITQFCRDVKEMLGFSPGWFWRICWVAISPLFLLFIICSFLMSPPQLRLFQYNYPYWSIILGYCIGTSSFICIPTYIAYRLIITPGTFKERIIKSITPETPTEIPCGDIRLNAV
T4 sequence (Q01959 whole entry, looked up): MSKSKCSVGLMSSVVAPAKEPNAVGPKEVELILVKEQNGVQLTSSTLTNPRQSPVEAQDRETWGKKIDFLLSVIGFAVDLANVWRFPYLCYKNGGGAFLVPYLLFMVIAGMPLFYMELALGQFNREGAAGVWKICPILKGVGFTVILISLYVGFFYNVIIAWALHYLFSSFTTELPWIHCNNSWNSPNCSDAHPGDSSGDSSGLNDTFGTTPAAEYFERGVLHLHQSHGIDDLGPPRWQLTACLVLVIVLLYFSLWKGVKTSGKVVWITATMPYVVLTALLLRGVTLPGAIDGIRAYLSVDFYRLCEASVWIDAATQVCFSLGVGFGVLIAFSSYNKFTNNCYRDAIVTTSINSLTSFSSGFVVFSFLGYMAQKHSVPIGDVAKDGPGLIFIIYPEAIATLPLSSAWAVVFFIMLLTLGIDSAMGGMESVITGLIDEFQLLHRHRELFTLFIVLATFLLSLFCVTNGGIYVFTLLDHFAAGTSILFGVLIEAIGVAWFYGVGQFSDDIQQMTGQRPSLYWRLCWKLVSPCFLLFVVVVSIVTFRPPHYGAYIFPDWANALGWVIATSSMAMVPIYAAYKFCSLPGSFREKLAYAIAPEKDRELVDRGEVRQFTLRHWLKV
T1 sequence (P35372 whole entry): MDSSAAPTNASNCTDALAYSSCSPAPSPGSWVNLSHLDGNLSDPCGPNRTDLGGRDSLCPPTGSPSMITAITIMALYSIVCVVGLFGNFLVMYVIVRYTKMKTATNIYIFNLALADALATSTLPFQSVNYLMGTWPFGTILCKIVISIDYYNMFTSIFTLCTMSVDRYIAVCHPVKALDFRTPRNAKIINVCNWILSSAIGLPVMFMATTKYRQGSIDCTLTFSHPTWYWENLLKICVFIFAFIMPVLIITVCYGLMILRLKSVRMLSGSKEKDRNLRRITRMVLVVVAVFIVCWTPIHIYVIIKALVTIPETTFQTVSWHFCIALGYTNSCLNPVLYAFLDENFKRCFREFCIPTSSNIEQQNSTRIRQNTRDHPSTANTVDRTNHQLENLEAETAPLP
Sequence of Norepinephrine transporter (Rattus norvegicus) (Q9WTR4 as listed by the source): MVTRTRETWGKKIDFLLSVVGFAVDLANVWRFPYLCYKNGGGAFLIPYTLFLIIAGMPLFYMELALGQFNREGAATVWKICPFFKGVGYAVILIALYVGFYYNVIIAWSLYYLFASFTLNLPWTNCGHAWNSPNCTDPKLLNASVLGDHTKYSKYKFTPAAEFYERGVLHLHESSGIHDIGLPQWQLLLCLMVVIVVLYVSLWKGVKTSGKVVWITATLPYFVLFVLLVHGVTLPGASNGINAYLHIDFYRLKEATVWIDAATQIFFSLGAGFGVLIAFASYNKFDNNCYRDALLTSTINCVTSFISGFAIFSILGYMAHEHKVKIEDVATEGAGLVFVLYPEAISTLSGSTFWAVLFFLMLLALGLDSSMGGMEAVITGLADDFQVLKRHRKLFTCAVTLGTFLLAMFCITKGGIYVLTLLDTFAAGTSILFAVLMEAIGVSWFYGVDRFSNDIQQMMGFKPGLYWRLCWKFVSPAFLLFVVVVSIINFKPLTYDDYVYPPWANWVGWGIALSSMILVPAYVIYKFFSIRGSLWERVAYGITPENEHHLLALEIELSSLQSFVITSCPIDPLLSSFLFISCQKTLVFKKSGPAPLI
T2 sequence (Q9WTR4 whole entry): as the sequence (Q9WTR4 as listed by the source) above

Work on CN1CCC(C#N)(c2ccc(F)cc2)CC1 yielded an inhibition [1] of 8%, an inhibition [2] of 45% and an inhibition (Mu-type opioid receptor [3]) of 15%. The Ki [4] was 101 µM.
Work on CN1CCC(C#N)(c2ccc(Cl)c(Cl)c2)CC1 yielded a Ratio [5] of 49.7, an IC50 [6] of 11.1 µM and a Ratio [7] of 3.32. It also gave an inhibition [8] of 94.1%, an inhibition (Mu-type opioid receptor [3]) of 46% and a Ratio [9] of 15. The Ki (Mu-type opioid receptor [10]) was 40 µM.
CCOC(=O)C1(c2ccc(Cl)c(Cl)c2)CCN(C)CC1 showed a Ratio [5] of 109, an inhibition [11] of 22% and a Ratio [12] of 16.3. The IC50 [13] was 6.01 µM and 1.4 µM, the Ratio [14] was 6.68 and the Ki (Mu-type opioid receptor [10]) was 2.04 µM. The Ki [15] was 74.5 µM.
With CCOC(=O)C1(c2ccc(I)cc2)CCN(C)CC1 the Ratio [5] was 111, the IC50 [13] was 11.1 µM and the Ki (Mu-type opioid receptor [10]) was 2.35 µM. It also gave a Ki [15] of 519 µM.
Molecule Cc1ccc(C2(C#N)CCN(C)CC2)cc1 has a Ratio [5] of 2.96, an inhibition [16] of 22% and a Ratio [12] of 0.97. It also gave an inhibition [8] of 103%, an inhibition [17] of 46% and a Ratio [14] of 3.05. The Ki (Mu-type opioid receptor [10]) was 40.6 µM.
CN1CCC(C#N)(c2ccc(I)cc2)CC1 showed a Ratio [5] of 40.2, a Ratio [18] of 2.07 and a Ki (Mu-type opioid receptor [19]) of 17.3 µM. It also gave an inhibition (Mu-type opioid receptor [3]) of 61%, an inhibition (Mu-type opioid receptor [20]) of 93.6% and a Ratio [14] of 19.4. For the same molecule, the IC50 [21] was 36.7 µM.
With CCOC(=O)C1(c2ccc(Cl)cc2)CCN(C)CC1 the Ratio [5] was 15.9, the IC50 [6] was 26.9 µM and the Ratio [12] was 1.08. For the same molecule, the Ratio [14] was 14.8, the Ki (Mu-type opioid receptor [10]) was 4.41 µM and the Ki [15] was 601 µM.
In the case of CN1CCC(C#N)(c2ccc3ccccc3c2)CC1, the Ratio [5] is reported as 123, the inhibition [11] is reported as 11% and the Ratio [12] is reported as 6.53. For the same molecule, the inhibition [8] was 88.1%, the Ki (Mu-type opioid receptor [19]) was 15.4 µM and the inhibition (Mu-type opioid receptor [3]) was 61%. The Ratio [14] was 18.9.
With CCOC(=O)C1(c2ccc3ccccc3c2)CCN(C)CC1 the Ratio [5] was 282, the inhibition [11] was 16% and the Ratio [12] was 1.78. The IC50 [13] was 3.19 µM and 11.6 µM, the Ratio [14] was 158 and the Ki (Mu-type opioid receptor [10]) was 2.03 µM. It also gave a Ki [15] of 71.1 µM.
Work on CN1CCC(C#N)(c2ccc(Cl)cc2)CC1 yielded a Ratio [5] of 0.18, an inhibition [1] of 36% and a Ratio [12] of 1.67. For the same molecule, the inhibition [8] was 106%, the Ki (Mu-type opioid receptor [19]) was 36.8 µM and the inhibition (Mu-type opioid receptor [3]) was 51%. The Ratio [14] was 4.31.
Molecule CCOC(=O)C1(c2ccc(C)cc2)CCN(C)CC1 has a Ratio [5] of 1.66, a Ratio [12] of 0.22 and an IC50 [13] of 76.2 µM. The inhibition [8] was 57.6%, the Ratio [14] was 7.69 and the Ki (Mu-type opioid receptor [10]) was 2.67 µM.
In the case of CCOC(=O)C1(c2ccc(F)cc2)CCN(C)CC1, the inhibition [11] is reported as 47%, the inhibition [8] is reported as 71.9% and the Ratio [22] is reported as 34.7. It also gave a Ratio [23] of 4.77 and a Ratio (Mu-type opioid receptor [24]) of 0.14.
